The results in this text go back to ChEMBL document CHEMBL1121581, “4-Piperazinyl-10H-thieno[2,3-b][1,5]benzodiazepines as potential neuroleptics” (J Med Chem, 1980).

One data set deals with Mus musculus. The data set is described as follows: Hypothermia in mice after peroral administration. Type of data set: functional.
The subject of data set [1] is Rattus norvegicus. The data set is described as follows: Compound was assessed for its ability to produce catalepsy in rats; Dose administered perorally is 10 mg/kg; Group score is 8-15. Type of data set: functional. The note with it: route oral. Put shortly: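 Groups of eight Lilly Wistar rats (180–190 g) were dosed orally, then checked at 0.5, 1, 1.5, 2, 3, 4 and 5 h. Front paws were placed on a 1.5-cm rod 7 cm above the table, and hold time was recorded up to 20 min. Each rat was scored 0–5 and its maximum scores were summed per group (maximum 40), then graded 0–4.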

A short description of data set [2]: Lethal dose in mice after perorla administration. The settings on record: mouse, in vivo, po. The data set is classed as toxicity, organism-based.
The subject of data set [3] is Rattus norvegicus. The data set is described as follows: Compound was assessed for its ability to block a conditioned avoidance response; Dose administered perorally is 10 mg/kg; 76-99%block. The data set is classed as functional. The note with it: route oral. Put shortly: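 Lilly Wistar rats (120–130 g) trained in a shuttle box to cross on a 5-s buzzer, with mild shock if no response within 1 s of buzzer end. Only rats with a high conditioned response were used. Groups of five were dosed orally 1 h 50 min before the session, then habituated 10 min and tested 20 min. Shocks were scored as % of stimuli and graded 0–5.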

The subject of data set [4] is Rattus norvegicus. The data set can be described thus: Compound was assessed for its ability to block a conditioned avoidance response; Dose administered intraperitoneally is 50 mg/kg; 31-50%block. Type of data set: functional. The settings on record: route intraperitoneal. Put shortly:
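Shuttle-box conditioned avoidance in Lilly Wistar rats (120–130 g) pretrained to a 5-s buzzer with mild shock after a 1-s failure to respond. Groups of five had 10-min habituation and a 20-min test. Block was taken as shocks received as % of buzzer presentations and graded 0–5. Maximum dose was half the rotarod-disruption ED₅₀.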

As for `CC(C)c1cc2c(s1)Nc1ccc(F)cc1N=C2N1CCN(C)CC1`, in the data set on Mus musculus, the EDmin worked out at 6.25 mg/kg. For the same molecule, the Activity with Rattus norvegicus [1] stood at 2; in the data set with Rattus norvegicus [3], 4. For the same molecule, the LD50 in data set [2] turned out to be 50 mg/kg.
Molecule `CCc1cc2c(s1)Nc1ccc(F)cc1N=C2NCCCN1CCN(C)CC1` came in with an EDmin in the data set on Mus musculus of 200 mg/kg. The same molecule came in with an LD50 in data set [2] of 400 mg/kg. Also, the Activity in the data set on Rattus norvegicus [4] is recorded as 2.
